Experimental findings from ChEMBL document CHEMBL1129251 (J Med Chem, 1996) are described below.

Structures are written as SMILES.

As a reminder, the EC50 is the midpoint of the concentration-response curve.

A short description of assay [1]: Alpha 2 antagonistic adrenoceptor activity in human blood platelets Potency ratio: IC50(medetomidine)/IC50(analog). It counts as functional. The method, boiled down:
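Inhibition of epinephrine (30-100 µM)-induced primary-wave aggregation in aspirin (1 mM)-treated human platelet-rich plasma, with inhibitor added 1 min before agonist.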

In assay [2] the target is T1, Adrenergic receptor alpha-1 (Rattus norvegicus, UniProt P15823+P23944+P43140).
T1 sequence (P15823 whole entry): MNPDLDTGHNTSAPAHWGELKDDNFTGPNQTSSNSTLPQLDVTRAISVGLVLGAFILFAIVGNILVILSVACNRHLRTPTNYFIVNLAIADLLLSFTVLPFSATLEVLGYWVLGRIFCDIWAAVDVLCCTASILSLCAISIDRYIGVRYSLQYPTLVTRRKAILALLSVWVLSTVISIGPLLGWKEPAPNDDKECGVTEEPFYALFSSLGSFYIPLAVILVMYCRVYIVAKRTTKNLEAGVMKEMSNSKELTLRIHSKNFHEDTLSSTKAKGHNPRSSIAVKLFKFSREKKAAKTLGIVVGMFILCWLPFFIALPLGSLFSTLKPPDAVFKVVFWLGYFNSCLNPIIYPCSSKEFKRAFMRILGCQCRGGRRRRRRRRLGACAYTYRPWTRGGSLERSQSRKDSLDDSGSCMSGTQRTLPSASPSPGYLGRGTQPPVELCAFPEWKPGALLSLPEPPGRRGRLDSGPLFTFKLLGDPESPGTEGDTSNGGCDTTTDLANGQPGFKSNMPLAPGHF
T1 sequence (P23944 whole entry): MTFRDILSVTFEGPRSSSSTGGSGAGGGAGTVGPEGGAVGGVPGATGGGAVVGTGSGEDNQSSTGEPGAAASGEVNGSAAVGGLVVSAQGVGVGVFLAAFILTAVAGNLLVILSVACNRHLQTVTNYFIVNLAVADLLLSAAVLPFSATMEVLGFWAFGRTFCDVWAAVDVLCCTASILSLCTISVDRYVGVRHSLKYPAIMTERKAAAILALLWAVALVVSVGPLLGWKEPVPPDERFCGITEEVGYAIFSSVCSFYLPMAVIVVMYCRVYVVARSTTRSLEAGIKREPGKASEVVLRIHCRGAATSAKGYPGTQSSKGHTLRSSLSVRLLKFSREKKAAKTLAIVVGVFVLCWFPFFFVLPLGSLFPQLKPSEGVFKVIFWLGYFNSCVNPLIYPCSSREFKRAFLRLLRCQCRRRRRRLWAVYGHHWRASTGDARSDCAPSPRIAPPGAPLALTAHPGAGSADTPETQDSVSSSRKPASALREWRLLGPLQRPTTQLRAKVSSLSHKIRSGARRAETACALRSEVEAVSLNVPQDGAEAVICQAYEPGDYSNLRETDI
T1 sequence (P43140 whole entry): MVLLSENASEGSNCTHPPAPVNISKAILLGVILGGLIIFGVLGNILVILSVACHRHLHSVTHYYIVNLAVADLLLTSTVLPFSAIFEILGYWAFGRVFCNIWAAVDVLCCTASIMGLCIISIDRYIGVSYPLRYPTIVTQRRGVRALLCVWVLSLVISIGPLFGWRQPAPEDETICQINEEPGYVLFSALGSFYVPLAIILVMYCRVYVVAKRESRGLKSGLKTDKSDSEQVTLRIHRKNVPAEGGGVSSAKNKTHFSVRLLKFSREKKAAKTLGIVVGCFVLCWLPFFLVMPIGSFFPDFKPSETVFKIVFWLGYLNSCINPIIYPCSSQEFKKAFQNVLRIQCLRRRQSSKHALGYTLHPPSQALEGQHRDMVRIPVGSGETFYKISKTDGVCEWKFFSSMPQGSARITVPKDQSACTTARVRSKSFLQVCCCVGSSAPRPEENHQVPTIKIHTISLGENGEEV
The experiment in a line: 50% Molar effective concentration for agonistic activity against Alpha-1 adrenergic receptor in rat aorta. It counts as functional, tissue-based. The method, boiled down:
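Aorta from rats of 150-300 g, either sex. Tissue checked with 30 nM phenylephrine, then a cumulative phenylephrine curve. After 90 min the test agent was added cumulatively. Contraction expressed as % of the maximum to 1 µM phenylephrine (= 100%). EC50 is the molar 50% effective concentration; Emax is the maximal response relative to phenylephrine.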

Assay [3] in a line: Antagonistic activity against alpha2 adrenoceptor in human blood platelets expressed as IC50(medetomidine)/IC50(analog). It counts as functional. Put shortly: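 Human platelet-rich plasma; inhibitor at various concentrations added 1 min before triggering aggregation with epinephrine (30-100 µM); aspirin 1 mM routinely added to study the primary-wave aggregation response.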

As to `c1ccc2c3c(ccc2c1)CCCC3c1c[nH]cn1` (stereo not drawn), the Potency ratio in assay [1] is recorded as 0.03. Turning to `CC(c1c[nH]cn1)c1cccc2ccccc12` (stereo not drawn), the 50% effective concentration (EC50) in assay [2] was found to be 153 nM. Further, the Potency ratio in assay [3] is 0.69.
